Laboratory results taken from ChEMBL document CHEMBL5705886, “GSK1070916, a potent Aurora B/C kinase inhibitor with broad antitumor activity in tissue culture cells and human tumor xenograft models” (Mol Cancer Ther, 2009).
Active and inactive are the calls of the source. No cut-off for these calls is given here.

Experiments:
SK-MEL-28 = assay: Antiproliferative activity against human SK-MEL-28 cells assessed as inhibition of cell viability measured for 6 to 7 days by cell titer glo assay; format: functional, cell-based
Summary of the method: (§1)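 Cells seeded in recommended growth medium, held overnight at 37°C in 5% CO2, then exposed to serial dilutions of inhibitor for 6–7 d. A time-zero plate was read with CellTiter-Glo at dosing. Luminescent viability read at the end. No-cell wells subtracted as background, data expressed as percent of DMSO control.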

JM1 = assay: Antiproliferative activity against human JM1 cells assessed as inhibition of cell viability measured for 6 to 7 days by cell titer glo assay; format: functional, cell-based
Summary of the method: (§2)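 Cells seeded in recommended growth medium, incubated overnight at 37°C in 5% CO2, then exposed to serial dilutions of inhibitor for 6–7 d. A parallel plate was read with CellTiter-Glo at compound addition as a T=0 value. The luminescent viability readout had no-cell background subtracted and was expressed as % of DMSO control.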

RCK8 = assay: Antiproliferative activity against human RCK8 cells assessed as inhibition of cell viability measured for 6 to 7 days by cell titer glo assay; format: functional, cell-based; summary of the method: as §1
NB-4 = assay: Antiproliferative activity against human NB4 cells assessed as inhibition of cell viability measured for 6 to 7 days by cell titer glo assay; format: functional, cell-based; summary of the method: as §2
DU-145 = assay: Antiproliferative activity against human DU-145 cells assessed as inhibition of cell viability measured for 6 to 7 days by cell titer glo assay; format: functional, cell-based
Summary of the method: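 Cells plated in recommended growth medium, held overnight at 37°C in 5% CO2, then given serial dilutions of inhibitor; a T=0 set read with CellTiter-Glo at dosing. Luminescent viability read after 6–7 d exposure.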

OVCAR-4 = assay: Antiproliferative activity against human OVCAR-4 cells assessed as inhibition of cell viability measured for 6 to 7 days by cell titer glo assay; format: functional, cell-based; summary of the method: as §1
[1] = Toxicity in SCID nude mouse xenografted with human MCF7 cells assessed as drug tolerance at 50 to 100 mg/kg, ip administered once daily for 5 consecutive days with 2 days off scheduled for 3 cycles measured upto 60 days; format: organism-based; conditions: in vivo, 1440 h, dose 50-100 mg/kg, time < 60 day
HT = assay: Antiproliferative activity against human HT cells assessed as inhibition of cell viability measured for 6 to 7 days by cell titer glo assay; format: functional, cell-based; summary of the method: as §2
[2] = Antiproliferative activity against human HS-Sultan cells assessed as inhibition of cell viability measured for 6 to 7 days by cell titer glo assay; format: functional, cell-based; summary of the method: as §2
[3] = target: Aurora kinase B/Inner centromere protein (Homo sapiens, UniProt Q96GD4); assay: Binding affinity to AurB/INCENP (unknown origin) assessed as inhibition constant; format: protein-complex assay
HD-MY-Z = assay: Antiproliferative activity against human HD-MY-Z cells assessed as inhibition of cell viability measured for 6 to 7 days by cell titer glo assay; format: functional, cell-based
Summary of the method: (§3)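 Tumor lines plated in recommended growth media, overnight at 37°C, 5% CO2, then given serial dilutions; a T=0 plate read with CellTiter-Glo at dosing. After 6–7 d of exposure, viability read by CellTiter-Glo luminescence. No-cell wells subtracted, data expressed as % of DMSO control.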

OVCAR-3 = assay: Antiproliferative activity against human OVCAR-3 cells assessed as inhibition of cell viability measured for 6 to 7 days by cell titer glo assay; format: functional, cell-based; summary of the method: as §1
SK-MEL-5 = assay: Antiproliferative activity against human SK-MEL-5 cells assessed as inhibition of cell viability measured for 6 to 7 days by cell titer glo assay; format: functional, cell-based; summary of the method: as §1
[4] = Toxicity in SCID nude mouse xenografted with human HCT-116 cells assessed as drug tolerance at 25 to 100 mg/kg, ip administered once daily for 5 consecutive days with 2 days off scheduled for 3 cycles measured upto 60 days; format: organism-based; conditions: in vivo, 1440 h, dose 25-100 mg/kg, time < 60 day
[5] = Toxicity in SCID nude mouse xenografted with human A549 cells assessed as body weight loss at 25 to 100 mg/kg, ip administered once daily for 5 consecutive days with 2 days off scheduled for 3 cycles measured upto 60 days relative to control; format: organism-based; conditions: in vivo, 1440 h, dose 25-100 mg/kg, time < 60 day
SR = assay: Antiproliferative activity against human SR cells assessed as inhibition of cell viability measured for 6 to 7 days by cell titer glo assay; format: functional, cell-based; summary of the method: as §1
MDA-MB-453 = assay: Antiproliferative activity against human MDA-MB-453 cells assessed as inhibition of cell viability measured for 6 to 7 days by cell titer glo assay; format: functional, cell-based; summary of the method: as §2
J-RT3-T3-5 = assay: Antiproliferative activity against human J-RT3-T3-5 cells assessed as inhibition of cell viability measured for 6 to 7 days by cell titer glo assay; format: functional, cell-based; summary of the method: as §2
[6] = Toxicity in SCID nude mouse xenografted with human COLO 205 cells assessed as drug tolerance at 25 to 100 mg/kg, ip administered once daily for 5 consecutive days with 2 days off scheduled for 2 cycles measured upto 60 days; format: organism-based; conditions: in vivo, 1440 h, dose 25-100 mg/kg, time 60 day
[7] = Toxicity in SCID nude mouse xenografted with human A549 cells assessed as drug tolerance at 25 to 100 mg/kg, ip administered once daily for 5 consecutive days with 2 days off scheduled for 3 cycles measured upto 60 days; format: organism-based; conditions: in vivo, 1440 h, dose 25-100 mg/kg, time 60 day
MHH-PREB-1 = assay: Antiproliferative activity against human MHH-PREB-1 cells assessed as inhibition of cell viability measured for 6 to 7 days by cell titer glo assay; format: functional, cell-based; summary of the method: as §2
NAMALVA = assay: Antiproliferative activity against human NAMALWA cells assessed as inhibition of cell viability measured for 6 to 7 days by cell titer glo assay; format: functional, cell-based; summary of the method: as §2
HH = assay: Antiproliferative activity against human HH cells assessed as inhibition of cell viability measured for 6 to 7 days by cell titer glo assay; format: functional, cell-based; summary of the method: as §2
A549 = assay: Induction of mitotic alteration in human A549 cells formation of unorganized chromosomes at 12 to 330 nmol/L incubated for 24 hrs by immunofluorescent microscopy based analysis; format: functional, cell-based; conditions: dose lower […], dose upper 330.0 nmol/L
EB-3 = assay: Antiproliferative activity against human EB-3 cells assessed as inhibition of cell viability measured for 6 to 7 days by cell titer glo assay; format: functional, cell-based; summary of the method: as §3
[8] = Antiproliferative activity against human BCP-1 cells assessed as inhibition of cell viability measured for 6 to 7 days by cell titer glo assay; format: functional, cell-based; summary of the method: as §3
[9] = Antiproliferative activity against human Karpas-231 cells assessed as inhibition of cell viability measured for 6 to 7 days by cell titer glo assay; format: functional, cell-based; summary of the method: as §2
HuT78 = assay: Antiproliferative activity against human HuT78 cells assessed as inhibition of cell viability measured for 6 to 7 days by cell titer glo assay; format: functional, cell-based; summary of the method: as §2

Sequence of Aurora kinase B/Inner centromere protein (Q96GD4 whole entry): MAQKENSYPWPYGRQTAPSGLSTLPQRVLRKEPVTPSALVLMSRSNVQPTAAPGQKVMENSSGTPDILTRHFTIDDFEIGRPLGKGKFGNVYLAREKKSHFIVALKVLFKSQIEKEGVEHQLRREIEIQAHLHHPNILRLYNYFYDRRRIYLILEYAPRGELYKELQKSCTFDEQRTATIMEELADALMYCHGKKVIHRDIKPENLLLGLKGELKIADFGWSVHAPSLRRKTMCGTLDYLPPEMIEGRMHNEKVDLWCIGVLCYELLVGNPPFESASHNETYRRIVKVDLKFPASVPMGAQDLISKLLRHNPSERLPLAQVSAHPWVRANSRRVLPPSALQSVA
Sequence of Aurora kinase B/Inner centromere protein (Q9NQS7 whole entry, further chain): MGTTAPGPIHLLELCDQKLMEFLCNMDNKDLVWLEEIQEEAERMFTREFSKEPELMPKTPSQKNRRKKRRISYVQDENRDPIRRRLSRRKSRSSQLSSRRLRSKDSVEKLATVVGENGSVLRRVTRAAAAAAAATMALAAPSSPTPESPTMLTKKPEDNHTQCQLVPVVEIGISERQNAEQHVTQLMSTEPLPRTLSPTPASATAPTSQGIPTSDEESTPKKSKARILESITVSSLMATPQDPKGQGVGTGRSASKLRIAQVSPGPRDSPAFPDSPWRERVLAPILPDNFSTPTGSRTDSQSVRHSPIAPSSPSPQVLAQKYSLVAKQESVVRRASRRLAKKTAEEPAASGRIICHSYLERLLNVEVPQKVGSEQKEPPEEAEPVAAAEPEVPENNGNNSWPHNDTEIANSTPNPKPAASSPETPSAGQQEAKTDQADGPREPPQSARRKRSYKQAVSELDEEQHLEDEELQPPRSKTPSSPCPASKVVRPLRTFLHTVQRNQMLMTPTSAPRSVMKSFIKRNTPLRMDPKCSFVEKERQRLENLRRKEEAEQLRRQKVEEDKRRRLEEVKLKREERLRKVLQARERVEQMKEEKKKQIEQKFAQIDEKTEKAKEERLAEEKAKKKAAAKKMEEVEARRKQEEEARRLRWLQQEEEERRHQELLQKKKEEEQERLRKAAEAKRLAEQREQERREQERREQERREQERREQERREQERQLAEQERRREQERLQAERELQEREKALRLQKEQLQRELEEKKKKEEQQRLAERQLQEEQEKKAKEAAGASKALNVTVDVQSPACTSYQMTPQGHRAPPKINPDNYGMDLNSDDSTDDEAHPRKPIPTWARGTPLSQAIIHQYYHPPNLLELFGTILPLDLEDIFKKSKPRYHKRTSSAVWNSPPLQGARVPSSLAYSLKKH

Compound `CCn1cc(-c2ccnc3[nH]c(-c4cccc(CN(C)C)c4)cc23)c(-c2ccc(NC(=O)N(C)C)cc2)n1` [GSK-1070916] has an EC50 (SK-MEL-28) of 7 nM, an EC50 (JM1) of 7 nM and an EC50 (RCK8) of 38 nM. For the same compound, the EC50 (NB-4) was 11 nM, the EC50 (DU-145) was 15 nM and the EC50 (OVCAR-4) was 11 nM. The Activity [1] was “Toxic”, the EC50 (HT) was 7 nM and the EC50 [2] was 14 nM. It also gave a Ki [3] of 0.39 nM, an EC50 (HD-MY-Z) of 4 nM and an EC50 (OVCAR-3) of 3 nM. For the same compound, the EC50 (SK-MEL-5) was 8 nM, the Activity [4] was “Non-Toxic” and the Activity [5] was under 15%. It also gave an EC50 (SR) of 3 nM, an EC50 (MDA-MB-453) of 6 nM and an EC50 (J-RT3-T3-5) of 9 nM. For the same compound, the Activity [6] was “Non-Toxic”, the Activity [7] was “Non-Toxic” and the EC50 (MHH-PREB-1) was 4 nM. The EC50 (NAMALVA) was 6 nM, the EC50 (HH) was 18 nM and the Activity (A549) was “Active”. For the same compound, the EC50 (EB-3) was 7 nM, the EC50 [8] was 31 nM and the EC50 [9] was 3 nM. The EC50 (HuT78) was 14 nM.
